Experiments:
L1210 = experiment: Antiproliferative activity against mouse L1210 cells after 2 days by coulter counter method; assay type: functional, cell-based; conditions: L1210, 48 h
Outline: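 Cells seeded at 300,000-500,000 cells/mL, mixed 1:1 with compound dilutions and incubated 2 days at 37 °C. Cell number counted by Coulter counter. IC50 is the concentration giving 50% inhibition of proliferation, taken from dose-response curves. Mean ± SE of at least three independent experiments.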

FM3A = experiment: Antiproliferative activity against mouse FM3A cells after 2 days by coulter counter method; assay type: functional, cell-based; conditions: 48 h
Outline: (§1)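 Cells seeded at 300,000-500,000 cells/mL, mixed 1:1 with compound dilutions and incubated 2 days at 37 °C. Cell number counted by Coulter counter. Mean ± SE of at least three independent experiments.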

MOLT-4 = experiment: Antiproliferative activity against human MOLT4 cells after 2 days by coulter counter method; assay type: functional, cell-based; conditions: MOLT-4, 48 h; outline: as §1
CCRF-CEM = experiment: Antiproliferative activity against human CEM cells after 2 days by coulter counter method; assay type: functional, cell-based; conditions: 48 h; outline: as §1
HeLa [1] = experiment: Antiproliferative activity against human HeLa cells after 2 days by coulter counter method; assay type: functional, cell-based; conditions: 48 h; outline: as §1
Bos taurus = organism: Bos taurus; experiment: Displacement of [3H]colchicine from bovine brain tubulin at 1 uM
Outline: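 Reaction mixtures held 1 μM bovine brain tubulin, 5 μM [3H]colchicine and 1 μM test compound. Inhibition of radiolabelled colchicine binding to tubulin was measured.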

[2] = Inhibition of bovine brain tubulin polymerization by turbidimetry; design: species or system Bos taurus
Outline: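 Purified bovine brain tubulin (10 μM) preincubated with varying compound concentrations in glutamate buffer at 30 °C, then chilled to 0 °C. GTP added, mixtures warmed to 30 °C in a recording spectrophotometer and assembly followed turbidimetrically.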

HeLa [3] = experiment: Cell cycle arrest in human HeLa cells assessed as accumulation at G1 phase at 30 nM after 24 hrs uisng propidium iodide staining by flow cytometry; assay type: functional
Outline: (§2)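 Exponentially growing HeLa cells (5×10^5) treated 24 h. Floating and trypsinized cells pooled, fixed in ice-cold 70% ethanol, lysed with RNaseA buffer and stained with propidium iodide. DNA histograms acquired by flow cytometry. Percentages of G1, S and G2/M phases calculated on living cells, with the sub-G1 peak also scored.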

HeLa [4] = experiment: Cell cycle arrest in human HeLa cells assessed as accumulation at S phase at 30 nM after 24 hrs uisng propidium iodide staining by flow cytometry; assay type: functional; outline: as §2
HeLa [5] = experiment: Cell cycle arrest in human HeLa cells assessed as accumulation at G2/M phase at 30 nM after 24 hrs uisng propidium iodide staining by flow cytometry; assay type: functional; outline: as §2
HeLa [6] = experiment: Cell cycle arrest in human HeLa cells assessed as accumulation at subG1 phase at 30 nM after 24 hrs uisng propidium iodide staining by flow cytometry; assay type: functional; outline: as §2
HeLa [7] = experiment: Induction of apoptosis in human HeLa cells assessed as appearance of hypodiploid cells after 24 hrs using propidium iodide staining by flow cytometry; assay type: functional, cell-based
Outline: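 HeLa cells (5×10^5, exponential growth) exposed to a range of concentrations for 24 h, then ethanol-fixed (70%, ice-cold), RNaseA-treated and propidium iodide-stained for flow cytometry. Apoptotic fraction taken as the cells forming a sub-G1 peak.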

Row | inhibition (Bos taurus) | IC50 [2] | SMILES | IC50 (L1210) | IC50 (FM3A) | IC50 (MOLT-4) | IC50 (CCRF-CEM) | IC50 (HeLa [1]) | Activity (HeLa [3]) | Activity (HeLa [4]) | Activity (HeLa [5]) | Activity (HeLa [6]) | Activity (HeLa [7])
1 |  |  | COc1ccc(C(=O)c2sc(Nc3ccccc3)nc2N)cc1 | > 10000 nM | > 10000 nM | 6900 nM | 9100 nM | > 10000 nM |  |  |  |  | 
2 | 35% |  | Nc1nc(Nc2ccccc2)sc1C(=O)c1ccccc1 | 8100 nM | 8200 nM | 7300 nM | 3900 nM | 6100 nM |  |  |  |  | 
3 |  |  | COc1ccc(C(=O)c2sc(Nc3ccc(F)cc3)nc2N)cc1 | > 10000 nM | > 10000 nM | > 10000 nM | > 10000 nM | > 10000 nM |  |  |  |  | 
4 | 84% | 1400 nM | COc1ccc(Nc2nc(N)c(C(=O)c3cccc(OC)c3)s2)cc1 | 35 nM | 50 nM | 4 nM | 9.9 nM | 37 nM | 40% | 20.8% | 39.2% | 9.6% | 
5 |  |  | COc1cccc(C(=O)c2sc(Nc3ccccc3)nc2N)c1 | 7600 nM | 6200 nM | 1300 nM | 2300 nM | 1700 nM |  |  |  |  | 
6 | 43% | 3600 nM | COc1cccc(Nc2nc(N)c(C(=O)c3ccccc3)s2)c1 | 8200 nM | 5000 nM | 1500 nM | 2900 nM | 3200 nM |  |  |  |  | 
7 |  |  | COc1ccc(Nc2nc(N)c(C(=O)c3ccc([N+](=O)[O-])cc3)s2)cc1 | 280 nM | 310 nM | 29 nM | 31 nM | 350 nM |  |  |  |  | 
8 | 87% | 720 nM | COc1cc(C(=O)c2sc(Nc3ccc(C)cc3)nc2N)cc(OC)c1OC | 31 nM | 15 nM | 21 nM | 41 nM | 86 nM | 32.1% | 17.4% | 50.5% | 18.9% | Dose-dependent effect
9 |  |  | COc1ccc(/N=c2/[nH]c(N)c(C(=O)c3ccc(OC)cc3)s2)cc1 | 470 nM | 630 nM | 320 nM | 1200 nM | 330 nM |  |  |  |  | 
10 | 63% | 2800 nM | COc1ccc(Nc2nc(N)c(C(=O)c3ccc(OC)c(OC)c3)s2)cc1 | 38 nM | 71 nM | 37 nM | 10 nM | 52 nM | 35.7% | 15.5% | 48.8% | 17.8% | Dose-dependent effect
11 |  |  | COc1ccc(C(=O)c2sc(Nc3ccc(Cl)cc3)nc2N)cc1 | > 10000 nM | > 10000 nM | > 10000 nM | > 10000 nM | > 10000 nM |  |  |  |  | 
12 |  |  | Nc1nc(Nc2ccc(F)cc2)sc1C(=O)c1ccccc1 | > 10000 nM | > 10000 nM | > 10000 nM | > 10000 nM | > 10000 nM |  |  |  |  | 
13 |  |  | COc1cc(C(=O)c2sc(Nc3ccc(F)cc3)nc2N)cc(OC)c1OC | 900 nM | 58 nM | 280 nM | 400 nM | 440 nM |  |  |  |  | 
14 | 89% | 1100 nM | COc1ccc(Nc2nc(N)c(C(=O)c3ccc(Cl)cc3)s2)cc1 | 84 nM | 59 nM | 13 nM | 19 nM | 83 nM | 17.1% | 18.9% | 64% | 23.3% | Dose-dependent effect
15 |  |  | COc1cccc(Nc2nc(N)c(C(=O)c3cc(OC)c(OC)c(OC)c3)s2)c1 | 2100 nM | 2000 nM | 530 nM | 1300 nM | 1000 nM |  |  |  |  | 
16 | 77% | 1400 nM | COc1ccc(Nc2nc(N)c(C(=O)c3ccccc3OC)s2)cc1 | 31 nM | 52 nM | 18 nM | 17 nM | 17 nM | 38.5% | 20.4% | 40.1% | 28.6% | Dose-dependent effect
17 |  |  | COc1ccc(Nc2nc(N)c(C(=O)c3ccc(Br)cc3)s2)cc1 | 110 nM | 100 nM | 16 nM | 39 nM | 79 nM |  |  |  |  | 
18 | 58% | 4000 nM | Cc1ccc(Nc2nc(-n3ccnc3C)cs2)cc1 | 1800 nM | 1200 nM | 510 nM | 1500 nM | 530 nM |  |  |  |  | 
19 |  |  | COc1ccc(C(=O)c2sc(Nc3ccccc3)nc2N)cc1OC | > 10000 nM | > 10000 nM | 5500 nM | 6900 nM | 6000 nM |  |  |  |  | 
20 |  |  | COc1ccccc1C(=O)c1sc(Nc2ccccc2)nc1N | 1100 nM | 1100 nM | 1300 nM | 730 nM | 1200 nM |  |  |  |  | 
21 |  |  | Nc1nc(Nc2ccc(Cl)cc2)sc1C(=O)c1ccccc1 | > 10000 nM | > 10000 nM | > 10000 nM | > 10000 nM | > 10000 nM |  |  |  |  | 
22 |  |  | Cc1ccc(Nc2nc(N)c(C(=O)c3ccccc3)s2)cc1 | 2800 nM | 1500 nM | 210 nM | 370 nM | 900 nM |  |  |  |  | 
23 | 75% | 2500 nM | COc1cc(C(=O)c2sc(Nc3ccccc3)nc2N)cc(OC)c1OC | 18 nM | 23 nM | 6 nM | 9.4 nM | 14 nM | 32.1% | 25.6% | 42.3% | 22.2% | Dose-dependent effect
24 |  |  | COc1cc(C(=O)c2sc(Nc3ccc(Cl)cc3)nc2N)cc(OC)c1OC | 420 nM | 420 nM | 110 nM | 190 nM | 180 nM |  |  |  |  | 
25 |  |  | COc1ccc(Nc2nc(N)c(C(=O)c3ccccc3)s2)cc1 | 850 nM | 730 nM | 230 nM | 300 nM | 230 nM |  |  |  |  | 
26 |  |  | COc1ccc(Nc2nc(N)c(C(=O)c3cc(OC)c(OC)c(OC)c3)s2)cc1 | 1500 nM | 2200 nM | 480 nM | 1100 nM | 560 nM |  |  |  |  | 

Row | SMILES | inhibition (Bos taurus) | IC50 [2] | IC50 (L1210) | IC50 (FM3A) | IC50 (MOLT-4) | IC50 (CCRF-CEM) | IC50 (HeLa [1]) | Activity (HeLa [3]) | Activity (HeLa [4]) | Activity (HeLa [5]) | Activity (HeLa [6]) | Activity (HeLa [7])
27 | COc1ccc(/C=C\c2cc(OC)c(OC)c(OC)c2)cc1O [COMBRETASTATIN A4] |  | 1400 nM |  |  |  |  |  |  |  |  |  | 

From ChEMBL document CHEMBL1152432, “2-Arylamino-4-amino-5-aroylthiazoles. "One-pot" synthesis and biological evaluation of a new class of inhibitors of tubulin polymerization” (J Med Chem, 2009)
